The source made the active and inactive calls. No cut-off for these calls is given here.
Columns and labels:
[1] = molecular target: Prostaglandin G/H synthase 1 (Homo sapiens, UniProt P23219); test: Inhibition of COX1 expressed in CHO cells assessed as inhibition of arachidonic acid-stimulated PGE2 production by enzyme immunoassay; type: functional, cell-based
[2] = molecular target: T1, Prostaglandin G/H synthase 2 (Homo sapiens, UniProt P35354); test: Inhibition of COX2 expressed in CHO cells assessed as inhibition of arachidonic acid-stimulated PGE2 production by enzyme immunoassay
T1 sequence (P35354 whole entry): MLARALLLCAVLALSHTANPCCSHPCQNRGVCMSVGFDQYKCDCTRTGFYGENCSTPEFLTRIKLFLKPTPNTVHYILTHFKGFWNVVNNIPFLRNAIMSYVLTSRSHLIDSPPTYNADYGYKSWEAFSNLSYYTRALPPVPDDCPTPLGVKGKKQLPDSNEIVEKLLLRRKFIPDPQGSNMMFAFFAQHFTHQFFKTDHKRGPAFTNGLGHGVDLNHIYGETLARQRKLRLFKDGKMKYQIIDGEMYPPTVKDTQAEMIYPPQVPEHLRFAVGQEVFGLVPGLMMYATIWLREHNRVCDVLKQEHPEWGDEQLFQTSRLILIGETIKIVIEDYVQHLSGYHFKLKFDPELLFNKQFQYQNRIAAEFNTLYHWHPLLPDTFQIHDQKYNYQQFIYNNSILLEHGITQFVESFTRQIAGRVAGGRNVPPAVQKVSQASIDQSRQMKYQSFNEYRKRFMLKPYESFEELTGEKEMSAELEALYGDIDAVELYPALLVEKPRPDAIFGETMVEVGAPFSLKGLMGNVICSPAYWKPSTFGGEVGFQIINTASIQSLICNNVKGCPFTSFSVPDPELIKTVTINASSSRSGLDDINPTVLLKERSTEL

Homo sapiens = species: Homo sapiens; test: Selectivity for COX2 over COX1
Outline: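 Ratio of COX-1 to COX-2 IC50s, each taken from PGE2 production in CHO cells transfected with COX-1 or with COX-2. Cells were seeded and, 18 h later, given fresh Ham's F12 with 10% fetal calf serum with or without compound. After 10 min they were stimulated with arachidonic acid, then for 10 min with calcium ionophore A 23187. Intracellular PGE2 was read by enzyme immunoassay, n = 2.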

[3] = molecular target: T2, Polyunsaturated fatty acid 5-lipoxygenase (Homo sapiens, UniProt P09917); test: Inhibition of 5LOX in human whole blood assessed as inhibition of calcium ionophore A 23187-stimulated 5HETE production by HPLC analysis; type: functional, tissue-based
T2 sequence (P09917 whole entry): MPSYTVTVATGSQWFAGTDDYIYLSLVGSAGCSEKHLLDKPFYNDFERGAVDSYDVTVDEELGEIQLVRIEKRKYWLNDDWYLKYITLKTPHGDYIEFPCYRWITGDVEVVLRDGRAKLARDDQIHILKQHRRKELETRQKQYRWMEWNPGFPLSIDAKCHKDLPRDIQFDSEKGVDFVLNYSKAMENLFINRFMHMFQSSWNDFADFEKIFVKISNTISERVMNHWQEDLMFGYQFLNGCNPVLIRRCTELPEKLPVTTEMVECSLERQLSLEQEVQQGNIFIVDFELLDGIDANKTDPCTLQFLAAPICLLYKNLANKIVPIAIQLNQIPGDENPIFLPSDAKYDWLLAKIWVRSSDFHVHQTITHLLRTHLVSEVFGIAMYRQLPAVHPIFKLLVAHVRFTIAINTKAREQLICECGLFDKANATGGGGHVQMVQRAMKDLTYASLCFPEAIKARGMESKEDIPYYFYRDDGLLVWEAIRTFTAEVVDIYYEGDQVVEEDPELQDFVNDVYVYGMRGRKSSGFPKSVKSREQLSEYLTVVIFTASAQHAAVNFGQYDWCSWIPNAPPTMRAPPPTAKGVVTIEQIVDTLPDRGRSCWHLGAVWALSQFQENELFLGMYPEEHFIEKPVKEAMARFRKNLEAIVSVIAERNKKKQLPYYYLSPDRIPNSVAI
Outline: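 Heparinized human whole blood, 1 mL aliquots, preincubated 15 min at 37 °C with compound or DMSO vehicle; then stimulated with 40 μM A 23187 for 15 min at 37 °C. 5-HETE extracted into ethyl acetate, then HPLC on a C18 column, methanol/water/acetic acid 80:20:0.08, pH 6.0, UV at 234 nm. IC50 from n = 2.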

PC-3 = test: Antiproliferative activity against androgen-independent human PC3 cells at 100 uM after 72 hrs by MTT test; type: functional
Outline: (§1)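 Prostate carcinoma cells kept at 37 °C, 5% CO2 in RPMI 1640 with 10% fetal calf serum; seeded 1.8 × 10⁴ (PC 3) or 5.0 × 10⁴ (LNCaP) cells/well, grown 3 days, serum-starved 24 h for synchronization, then exposed 72 h to compounds in medium (<0.1% DMSO); growth read by colorimetric MTT. Mean of at least four independent determinations; single-dose lines at 100 μM.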

LNCaP [4] = test: Antiproliferative activity against androgen-sensitive human LNCaP cells at 100 uM after 72 hrs by MTT test; type: functional; outline: as §1
LNCaP [5] = test: Cell cycle arrest in human LNCaP cells by accumulation at subG1 phase at 10 uM after 72 hrs by FACS flow cytometry; type: functional
Outline: (§2)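 LNCaP or PC 3 cells seeded in 6-well plates, synchronized 24 h in serum-free medium, treated 72 h with varying compound concentrations; trypsinized cells pooled with supernatants, pelleted, fixed in cold ethanol overnight at 4 °C, then 30 min in PBS with RNase and propidium iodide. FACScan flow cytometry quantified sub-G1 (sub-diploid), G1, S and G2-M fractions as percent of cells.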

LNCaP [6] = test: Cell cycle arrest in human LNCaP cells by accumulation at G1 phase at 10 uM after 72 hrs by FACS flow cytometry; type: functional; outline: as §2
LNCaP [7] = test: Cell cycle arrest in human LNCaP cells by accumulation at S phase at 10 uM after 72 hrs by FACS flow cytometry; type: functional; outline: as §2
LNCaP [8] = test: Cell cycle arrest in human LNCaP cells by accumulation at G2M phase at 10 uM after 72 hrs by FACS flow cytometry; type: functional; outline: as §2
LNCaP [9] = test: Cell cycle arrest in human LNCaP cells assessed as induction of G1 block at 100 uM by FACS flow cytometry; type: functional, cell-based; outline: as §2

Sequence of Prostaglandin G/H synthase 1 (P23219 whole entry): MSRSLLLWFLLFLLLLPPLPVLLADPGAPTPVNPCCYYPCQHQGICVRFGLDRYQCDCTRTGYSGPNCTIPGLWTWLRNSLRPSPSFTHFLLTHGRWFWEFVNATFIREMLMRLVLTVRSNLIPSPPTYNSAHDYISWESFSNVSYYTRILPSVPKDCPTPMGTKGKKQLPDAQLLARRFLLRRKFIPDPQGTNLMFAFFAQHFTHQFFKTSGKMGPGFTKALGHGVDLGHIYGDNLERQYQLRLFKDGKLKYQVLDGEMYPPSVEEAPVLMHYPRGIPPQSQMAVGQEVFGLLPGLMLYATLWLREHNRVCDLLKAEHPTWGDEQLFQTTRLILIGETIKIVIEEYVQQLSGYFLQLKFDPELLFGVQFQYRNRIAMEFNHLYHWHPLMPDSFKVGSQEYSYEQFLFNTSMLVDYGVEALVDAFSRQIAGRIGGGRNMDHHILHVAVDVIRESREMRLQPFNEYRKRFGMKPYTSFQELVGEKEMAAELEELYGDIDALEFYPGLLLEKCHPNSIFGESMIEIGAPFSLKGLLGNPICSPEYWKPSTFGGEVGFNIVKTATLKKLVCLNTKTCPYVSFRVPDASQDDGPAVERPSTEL

| Compound | IC50 [1] [nM] | IC50 [2] [nM] | Selectivity ratio (Homo sapiens) | IC50 [3] [nM] | Activity (PC-3) [%] | Activity (LNCaP [4]) [%] | Activity (LNCaP [5]) [%] | Activity (LNCaP [6]) [%] | Activity (LNCaP [7]) [%] | Activity (LNCaP [8]) [%] | Activity (LNCaP [9]) |
| --- | --- | --- | --- | --- | --- | --- | --- | --- | --- | --- | --- |
| CS(=O)(=O)c1ccc(-n2nc(COc3ccc4c(c3)OCO4)cc2-c2ccccc2)cc1 | 15800 | 450 | 35 | > 10000 | – | – | – | – | – | – | – |
| COC1(c2cc(F)cc(OCc3cc(-c4ccccc4)n(-c4ccccc4)n3)c2)CCOCC1 | 7140 | 610 | 12 | 570 | 0 | 0 | 3 | 72.9 | 10.6 | 13.9 | – |
| COC1(c2cc(F)cc(OCc3ccc4c(ccc(=O)n4C)c3)c2)CCOCC1 [ZD-2138] | > 100000 | > 100000 | – | 83 | – | – | – | – | – | – | – |
| CS(=O)(=O)c1ccc(-n2nc(COc3cccc([N+](=O)[O-])c3)cc2-c2ccccc2)cc1 | > 100000 | 740 | > 134 | > 10000 | – | – | – | – | – | – | – |
| COc1cc(OC)cc(OCc2cc(-c3ccccc3)n(-c3ccc(S(C)(=O)=O)cc3)n2)c1 | 25100 | 870 | 29 | > 10000 | – | – | – | – | – | – | – |
| COC1(c2cc(F)cc(OCc3cc(-c4ccccc4)n(-c4ccc(OC(F)(F)F)cc4)n3)c2)CCOCC1 | – | 820 | – | 850 | 0 | 0 | 3.6 | 74.7 | 10.6 | 11 | – |
| COC1(c2cc(F)cc(OCc3cc(-c4ccccc4)n(-c4ccc(Cl)cc4)n3)c2)CCOCC1 | 1810 | 930 | 2 | 830 | 0 | 0 | 2.5 | 75.5 | 11.1 | 11.1 | – |
| CCOc1cccc(OCc2cc(-c3ccccc3)n(-c3ccc(S(C)(=O)=O)cc3)n2)c1 | > 100000 | 900 | > 112 | > 10000 | – | – | – | – | – | – | – |
| CS(=O)(=O)c1ccc(C2=C(c3ccccc3)C(=O)OC2)cc1 [ROFECOXIB] | – | – | – | – | 15 | 0 | 4 | 69.4 | 11.4 | 15.2 | inactive |
| COC1(c2cc(F)cc(OCc3cc(-c4ccccc4)n(-c4ccc(Cl)c(Cl)c4)n3)c2)CCOCC1 | – | 700 | – | 800 | 21 | 32 | 4.6 | 68.2 | 11.5 | 15.5 | – |
